species: Cavia porcellus; experiment: Percent inhibition of slow reacting substance of anaphylaxis (SRS-A) induced contractions of isolated guinea pig ileum at 10 uM concentration.; format: functional
In short: (§1)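 Ileum segments proximal to Peyer's patch from male albino Hartley guinea pigs (400-600 g), in modified Tyrode's at 37.5 °C gassed with 95% O2-5% CO2. Isometric contractions recorded. Partially purified guinea pig SRS-A applied at a level giving 60-80% of maximal contraction until responses are reproducible, then reapplied after incubation with compound. Controls receive vehicle. Inhibition is the mean % change in treated tissue minus the mean % change in controls. FPL-55712 serves as reference.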

SMILES | inhibition at 10 µM
O=S(=O)(NCCCCc1ccccc1)NS(=O)(=O)NCCCCc1ccccc1 | 40%
O=S(=O)(NCCc1ccc(Cl)c(Cl)c1)NS(=O)(=O)NCCc1ccc(Cl)c(Cl)c1 | 43%
O=S(=O)(Nc1ccc(C(F)(F)F)cc1)NS(=O)(=O)Nc1ccc(C(F)(F)F)cc1 | 24%
O=S(=O)(NCc1ccccc1)NS(=O)(=O)NCc1ccccc1 | 0.2%
O=S(=O)(NCCCCCc1ccccc1)NS(=O)(=O)NCCCCCc1ccccc1 | 8%
O=S(=O)(NCCc1ccccc1Cl)NS(=O)(=O)NCCc1ccccc1Cl | 8%
O=S(=O)(NCCCCc1ccc(Cl)cc1)NS(=O)(=O)NCCCCc1ccc(Cl)cc1 | 22%
O=S(=O)(NCCCCCCc1ccccc1)NS(=O)(=O)NCCCCCCc1ccccc1 | 15%

species: Cavia porcellus; experiment: Percent inhibition of slow reacting substance of anaphylaxis (SRS-A) induced contractions of isolated guinea pig ileum at 20 uM concentration.; format: functional; in short: as §1

SMILES | inhibition at 20 µM
O=S(=O)(NCCc1ccccc1)NS(=O)(=O)NCCc1ccccc1 | 7%
O=S(=O)(NCCCc1ccccc1)NS(=O)(=O)NCCCc1ccccc1 | 15%
O=S(=O)(NCCc1ccc(Cl)cc1)NS(=O)(=O)NCCc1ccc(Cl)cc1 | 62%
O=S(=O)(Nc1ccccc1)NS(=O)(=O)Nc1ccccc1 | 6%

species: Cavia porcellus; experiment: Percent inhibition of slow reacting substance of anaphylaxis (SRS-A) induced contractions of isolated guinea pig ileum at 50 uM concentration.; format: functional; in short: as §1

SMILES | inhibition at 50 µM
N#Cc1ccc(NS(=O)(=O)NS(=O)(=O)Nc2ccc(C#N)cc2)cc1 | -8%
O=S(=O)(Nc1cccc(Cl)c1)NS(=O)(=O)Nc1cccc(Cl)c1 | 16%
Cc1ccc(CCNS(=O)(=O)NS(=O)(=O)NCCc2ccc(C)cc2)cc1 | 1%
O=S(=O)(Nc1ccc(C(F)(F)F)cc1)NS(=O)(=O)Nc1ccc(C(F)(F)F)cc1 | 86%
O=S(=O)(Nc1ccc(F)cc1)NS(=O)(=O)Nc1ccc(F)cc1 | 1%
O=S(=O)(NCCc1cccc(C(F)(F)F)c1)NS(=O)(=O)NCCc1cccc(C(F)(F)F)c1 | 32%
O=S(=O)(NCCc1ccc(Br)cc1)NS(=O)(=O)NCCc1ccc(Br)cc1 | 72%
O=S(=O)(Nc1cccc(C(F)(F)F)c1)NS(=O)(=O)Nc1cccc(C(F)(F)F)c1 | 34%
CC(=O)c1ccc(NS(=O)(=O)NS(=O)(=O)Nc2ccc(C(C)=O)cc2)cc1 | -11%
O=S(=O)(NCCc1cccc(Cl)c1)NS(=O)(=O)NCCc1cccc(Cl)c1 | 16%
O=S(=O)(Nc1cccc(Br)c1)NS(=O)(=O)Nc1cccc(Br)c1 | 38%
COc1ccccc1CCNS(=O)(=O)NS(=O)(=O)NCCc1ccccc1OC | 0.2%
O=S(=O)(Nc1cccc(F)c1)NS(=O)(=O)Nc1cccc(F)c1 | 10%
O=S(=O)(Nc1ccc(Br)cc1)NS(=O)(=O)Nc1ccc(Br)cc1 | 47%
O=S(=O)(NCCc1ccc(O)cc1)NS(=O)(=O)NCCc1ccc(O)cc1 | 7%
COc1ccc(CCNS(=O)(=O)NS(=O)(=O)NCCc2ccc(OC)cc2)cc1 | 18%
CSc1cccc(NS(=O)(=O)NS(=O)(=O)Nc2cccc(SC)c2)c1 | 12%
Cc1cccc(NS(=O)(=O)NS(=O)(=O)Nc2cccc(C)c2)c1 | 13%
COc1cccc(CCNS(=O)(=O)NS(=O)(=O)NCCc2cccc(OC)c2)c1 | 9%
O=[N+]([O-])c1ccc(CCNS(=O)(=O)NS(=O)(=O)NCCc2ccc([N+](=O)[O-])cc2)cc1 | 19%
O=S(=O)(Nc1ccc(Cl)cc1)NS(=O)(=O)Nc1ccc(Cl)cc1 | -2%

species: Cavia porcellus; experiment: Percent inhibition of slow reacting substance of anaphylaxis (SRS-A) induced contractions of isolated guinea pig ileum at 5 uM concentration.; format: functional; in short: as §1

SMILES | inhibition at 5 µM
O=S(=O)(NCCc1cccc(SC(F)(F)F)c1)NS(=O)(=O)NCCc1cccc(SC(F)(F)F)c1 | -6%
CCCCc1ccc(NS(=O)(=O)NS(=O)(=O)Nc2ccc(CCCC)cc2)cc1 | 5%
CCOC(=O)c1ccc(NS(=O)(=O)NS(=O)(=O)Nc2ccc(C(=O)OCC)cc2)cc1 | -5%
